Several values for one entry are separate records, joined by “and”; a condition that tells them apart may be missing. Equal values may be shown once.
Tested on: U2OS
Assay: Multiplex assay against U2OS
Type: toxicity, cell-based
Conditions: human, number of replicates 2
Procedure, shortened: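 At seeding, live cells were stained with Hoechst33342, BioTracker Green Microtubule Cytoskeleton Dye, MitoTracker Red and Annexin V Alexa Fluor 680. After compound addition they were imaged on a CQ1 microscope at 37°C and 5% CO2, and CellPathfinder machine-learning gating sorted them into Hoechst high-intensity objects or normal cells, with normal cells further split into healthy, pyknosed or fragmented nuclei and pyknosed cells into mitotic or apoptotic. Tubulin, mitochondrial-mass and membrane-permeability phenotypes are given as per cents of cells with healthy nuclei.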

[1] = 12 h, 1 µM, compound concentration 1 uM
[2] = 12 h, 10 µM, compound concentration 10 uM
[3] = 24 h, 1 µM, compound concentration 1 uM
[4] = 24 h, 10 µM, compound concentration 10 uM
[5] = 48 h, 1 µM, compound concentration 1 uM
[6] = 48 h, 10 µM, compound concentration 10 uM

`COc1cc(OC)cc(C(=O)NNC(=O)Nc2cccc3ccccc23)c1` was tested, and the “Population Apoptotic (%)” value [1] was 66% and 60%, the “Population Healthy Nuclei (%)” value [1] was 65% and 85% and the “Population Hoechst High Intensity Objects (%)” value [1] was 0%. The “Population Membrane Permeable-Phenotype (%)” value [1] was 7% and 3%, the “Population Mitochondria Different-Phenotype (%)” value [1] was 0% and the “Population Mitotic Cells (%)” value [1] was 33% and 39%. The “Population Normal (%)” value [1] was 100%, the “Population Pyknosed Nuclei (%)” value [1] was 15% and 11% and the “Population Tubulin-Different-Phenotype (%)” value [1] was 53% and 88%. For the same compound, the “Population Healthy Nuclei (%)” value [2] was 80% and 64%, the “Population Hoechst High Intensity Objects (%)” value [2] was 0% and the “Population Membrane Permeable-Phenotype (%)” value [2] was 0% and 5%. For the same compound, the “Population Mitochondria Different-Phenotype (%)” value [2] was 0%, the “Population Mitotic Cells (%)” value [2] was 57% and 90% and the “Population Normal (%)” value [2] was 100%. For the same compound, the “Population Pyknosed Nuclei (%)” value [2] was 15% and 19%, the “Population Tubulin-Different-Phenotype (%)” value [2] was 71% and 38% and the “Population Apoptotic (%)” value [3] was 51% and 100%. The “Population Fragmented Nuclei (%)” value [3] was 4% and 12%, the “Population Healthy Nuclei (%)” value [3] was 83% and 79% and the “Population Hoechst High Intensity Objects (%)” value [3] was 0%. The “Population Membrane Permeable-Phenotype (%)” value [3] was 2% and 0%, the “Population Mitochondria Different-Phenotype (%)” value [3] was 0% and the “Population Normal (%)” value [3] was 99% and 100%. The “Population Pyknosed Nuclei (%)” value [3] was 11% and 8%, the “Population Tubulin-Different-Phenotype (%)” value [3] was 89% and 36% and the “Population Apoptotic (%)” value [4] was 34% and 30%. The “Population Fragmented Nuclei (%)” value [4] was 5% and 6%, the “Population Healthy Nuclei (%)” value [4] was 83% and 73% and the “Population Hoechst High Intensity Objects (%)” value [4] was 0%. For the same compound, the “Population Membrane Permeable-Phenotype (%)” value [4] was 0% and 4%, the “Population Mitochondria Different-Phenotype (%)” value [4] was 0% and 4% and the “Population Mitotic Cells (%)” value [4] was 65% and 69%. The “Population Normal (%)” value [4] was 100%, the “Population Pyknosed Nuclei (%)” value [4] was 11% and 20% and the “Population Tubulin-Different-Phenotype (%)” value [4] was 81% and 50%. For the same compound, the “Population Apoptotic (%)” value [5] was 64% and 50%, the “Population Fragmented Nuclei (%)” value [5] was 3% and 6% and the “Population Healthy Nuclei (%)” value [5] was 88% and 85%. The “Population Hoechst High Intensity Objects (%)” value [5] was 0%, the “Population Membrane Permeable-Phenotype (%)” value [5] was 0% and 4% and the “Population Mitochondria Different-Phenotype (%)” value [5] was 0% and 4%. The “Population Mitotic Cells (%)” value [5] was 35% and 50%, the “Population Normal (%)” value [5] was 100% and the “Population Pyknosed Nuclei (%)” value [5] was 7% and 8%. The “Population Tubulin-Different-Phenotype (%)” value [5] was 92% and 47%, the “Population Apoptotic (%)” value [6] was 60% and 63% and the “Population Fragmented Nuclei (%)” value [6] was 5% and 2%. The “Population Healthy Nuclei (%)” value [6] was 68% and 90%, the “Population Hoechst High Intensity Objects (%)” value [6] was 2% and 0% and the “Population Membrane Permeable-Phenotype (%)” value [6] was 3% and 1%. The “Population Mitochondria Different-Phenotype (%)” value [6] was 4% and 0%, the “Population Mitotic Cells (%)” value [6] was 39% and 36% and the “Population Normal (%)” value [6] was 97% and 100%. The “Population Tubulin-Different-Phenotype (%)” value [6] was 52% and 84%.
With `COc1cc(Br)c(S(=O)(=O)Nc2ccc(C(F)(F)F)c(O[C@@H]3CCN(C)C3)c2)cc1OC` the “Population Fragmented Nuclei (%)” value [1] was 10% and 4%, the “Population Healthy Nuclei (%)” value [1] was 80% and 88% and the “Population Hoechst High Intensity Objects (%)” value [1] was 0%. The “Population Membrane Permeable-Phenotype (%)” value [1] was 4% and 0%, the “Population Mitochondria Different-Phenotype (%)” value [1] was 0% and the “Population Mitotic Cells (%)” value [1] was 100% and 46%. For the same compound, the “Population Normal (%)” value [1] was 100%, the “Population Pyknosed Nuclei (%)” value [1] was 10% and 7% and the “Population Tubulin-Different-Phenotype (%)” value [1] was 66% and 89%. The “Population Apoptotic (%)” value [2] was 60% and 78%, the “Population Healthy Nuclei (%)” value [2] was 67% and 85% and the “Population Hoechst High Intensity Objects (%)” value [2] was 0%. The “Population Membrane Permeable-Phenotype (%)” value [2] was 4% and 0%, the “Population Mitochondria Different-Phenotype (%)” value [2] was 4% and 0% and the “Population Mitotic Cells (%)” value [2] was 40% and 21%. For the same compound, the “Population Normal (%)” value [2] was 100%, the “Population Pyknosed Nuclei (%)” value [2] was 16% and 10% and the “Population Tubulin-Different-Phenotype (%)” value [2] was 66% and 59%. The “Population Apoptotic (%)” value [3] was 66% and 47%, the “Population Fragmented Nuclei (%)” value [3] was 7% and 3% and the “Population Healthy Nuclei (%)” value [3] was 85% and 88%. The “Population Hoechst High Intensity Objects (%)” value [3] was 0%, the “Population Membrane Permeable-Phenotype (%)” value [3] was 0% and 3% and the “Population Mitochondria Different-Phenotype (%)” value [3] was 0%. The “Population Mitotic Cells (%)” value [3] was 33% and 52%, the “Population Normal (%)” value [3] was 100% and the “Population Pyknosed Nuclei (%)” value [3] was 7%. For the same compound, the “Population Tubulin-Different-Phenotype (%)” value [3] was 77% and 87%, the “Population Fragmented Nuclei (%)” value [4] was 8% and 2% and the “Population Healthy Nuclei (%)” value [4] was 75% and 85%. For the same compound, the “Population Hoechst High Intensity Objects (%)” value [4] was 0%, the “Population Membrane Permeable-Phenotype (%)” value [4] was 0% and 2% and the “Population Mitochondria Different-Phenotype (%)” value [4] was 3% and 2%. The “Population Mitotic Cells (%)” value [4] was 83% and 48%, the “Population Normal (%)” value [4] was 100% and the “Population Pyknosed Nuclei (%)” value [4] was 16% and 11%. For the same compound, the “Population Tubulin-Different-Phenotype (%)” value [4] was 70% and 74%, the “Population Apoptotic (%)” value [5] was 30% and 51% and the “Population Healthy Nuclei (%)” value [5] was 69% and 89%. For the same compound, the “Population Hoechst High Intensity Objects (%)” value [5] was 0%, the “Population Membrane Permeable-Phenotype (%)” value [5] was 0% and 1% and the “Population Mitochondria Different-Phenotype (%)” value [5] was 0%. For the same compound, the “Population Mitotic Cells (%)” value [5] was 69% and 48%, the “Population Normal (%)” value [5] was 100% and 99% and the “Population Pyknosed Nuclei (%)” value [5] was 14% and 7%. The “Population Tubulin-Different-Phenotype (%)” value [5] was 79% and 91%, the “Population Apoptotic (%)” value [6] was 57% and 61% and the “Population Fragmented Nuclei (%)” value [6] was 9% and 1%. The “Population Healthy Nuclei (%)” value [6] was 79% and 91%, the “Population Hoechst High Intensity Objects (%)” value [6] was 0% and the “Population Membrane Permeable-Phenotype (%)” value [6] was 9% and 1%. The “Population Mitochondria Different-Phenotype (%)” value [6] was 5% and 0%, the “Population Mitotic Cells (%)” value [6] was 42% and 38% and the “Population Normal (%)” value [6] was 100%. For the same compound, the “Population Pyknosed Nuclei (%)” value [6] was 10% and 6% and the “Population Tubulin-Different-Phenotype (%)” value [6] was 92% and 81%.

From ChEMBL document CHEMBL5303300, “EUbOPEN Chemogenomics Library - Multiplex” (2023)
